From PubChem BioAssay
MDM2 E3 inh – blocks human Mdm2 ubiquitin ligase activity; Q00987; cell-based MDM2 ubiquitination luciferase reporter, 2 h; 0 = plate control, 100 = twice control, blank-subtracted; signal enhancement, % at 5 µM; 210,000 compounds, 0.11% hits; AID 1230;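 active means signal enhancement of 30% or more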;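 further: luminescence tracks abundance of the self-degrading MDM2-luciferase fusion protein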
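test system = mammalian cells stably expressing self-ubiquitinating, self-degrading MDM2 E3–luciferase fusion | quantity = 2000 cells/well | incubation = cell settling 4 h, compound treatment 2 h, both 37 °C | signal = luminescence with SteadyLite reagent, 15 min at room temperature | evaluation = % enhancement relative to plate controls after blank subtraction | benchmarks = plate controls and plate blanks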
Hsp70 act – Hsp70 transcriptional activation, primary screen; HeLa Hsp70 promoter luciferase reporter, luminescence; scaled: vehicle 0, proteasome-inhibitor control 100%; activation, % at 10 µM; 200,000 compounds, 0.04% hits;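 active means activation above the mean across all tested compounds plus 3 SD, cutoff set per campaign, cut at about 5.5% in these data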;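 further: 100% = MG132 at 30 µM as the positive control and 0% = DMSO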
Pf gametocyte – inhibitors of late stage P. falciparum gametocyte viability. P. falciparum stage V gametocytes, ATP luminescence, 24 h. 150,000 compounds, 0.065% hits. inhibition, % at 10.9 µM. AID 743093;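 active means inhibition above the mean plus 3 SD of compounds within the control limits, set per campaign, cut at about 38% in these data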;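 further: 0% = DMSO wells and 100% = medium only without gametocytes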
m-calpain inh – calpain II (pig) inhibition; purified calpain II, fluorogenic peptide substrate, 30 min; inhibition, % at 16 µM; 220,000 compounds, 0.37% hits; AID 1236;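 active means inhibition above about 50%, limit read from the data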
Wee1 stabilizer – inhibitors of human Wee1 degradation | 220,000 compounds, 1.2% hits | P30291 | reporter increase, % at 5 µM | HeLa Luc-Wee1K328M stability, luciferase luminescence; 100% = proteasome inhibitor MG132 effect;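 active means activation above the mean of all tested compounds plus 3 SD, set per screening run, cut at about 8.8% in these data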;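 further: cells exposed to compound for 20 h before luminescence read; 0% = DMSO alone and 100% = MG132 at 30 µM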
Target sequence (P30291 whole entry K328M): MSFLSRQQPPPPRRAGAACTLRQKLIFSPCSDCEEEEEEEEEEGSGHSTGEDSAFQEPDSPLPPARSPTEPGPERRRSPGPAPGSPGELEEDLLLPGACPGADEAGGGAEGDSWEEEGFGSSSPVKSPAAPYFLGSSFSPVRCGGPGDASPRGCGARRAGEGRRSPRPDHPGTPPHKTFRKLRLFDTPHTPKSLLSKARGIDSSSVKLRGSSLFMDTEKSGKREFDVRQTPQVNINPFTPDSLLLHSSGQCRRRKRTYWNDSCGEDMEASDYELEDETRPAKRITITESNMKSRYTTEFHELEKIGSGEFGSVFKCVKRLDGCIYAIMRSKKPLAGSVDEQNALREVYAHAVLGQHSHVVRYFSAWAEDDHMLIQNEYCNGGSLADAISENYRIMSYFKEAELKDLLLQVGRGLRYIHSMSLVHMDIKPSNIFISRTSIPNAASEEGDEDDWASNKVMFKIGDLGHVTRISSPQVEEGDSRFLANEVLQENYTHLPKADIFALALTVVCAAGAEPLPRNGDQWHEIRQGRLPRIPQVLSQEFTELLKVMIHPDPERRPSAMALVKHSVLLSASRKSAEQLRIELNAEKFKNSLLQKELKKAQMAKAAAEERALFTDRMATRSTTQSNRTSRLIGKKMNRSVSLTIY
Numbers without * were called inactive; / = not tested or not shown. This is a sample that favours compounds with a hit; in the whole collection about 1.5% have one here.

SMILES | MDM2 E3 inh | Hsp70 act | Pf gametocyte | m-calpain inh | Wee1 stabilizer
CC(C)(C)OC(=O)NCCCC[C@H](NC(=O)c1[nH]cnc1C(=O)Nc1ccccc1)C(=O)OC(C)(C)C | -11.0 | / | / | 26.0 | /
O=C(CCn1c(=O)oc2ccccc21)NCCN1CCc2ccccc2C1 | -1.2 | -0.2 | -19.2 | -6.7 | -1.7
O=C(CNC(=O)c1ccco1)NCC(=O)OCc1cccc(Cl)c1 | -6.3 | 0.0 | 7.3 | -11.7 | 1.7
COCCN(CCOC)S(=O)(=O)c1ccc(C(=O)Nc2nnc(C3CC3)o2)cc1 | -18.5 | 0.6 | / | -1.2 | 9.4*
COc1ccc(N(C(=O)c2ccncc2)S(=O)(=O)c2cccs2)cc1 | -10.1 | / | 18.4 | 15.6 | 9.1*
Oc1ccccc1N=Nc1ccccc1O | -10.4 | -0.3 | -22.8 | 67.9* | 2.8
O=C(N/N=C/c1ccncc1)c1ccccc1 | -12.4 | -0.2 | / | -7.3 | 2.5
C[C@@]12CCC3[C@@](CCC4[C@@]3(C)CCC[C@@]4(C)C(=O)N3CCCCC3)(CC1=O)C2 (stereo not given in full) | / | / | -27.7 | / | /
CCCN1C=CC(=C/C=C(\C#N)C(=O)OCC)C=C1 | -22.8 | 0.3 | / | 18.4 | 11.8*
Cc1ccc(NN2C(=O)C=C(c3ccccc3)C2=O)cc1 | -1.8 | -0.1 | 13.2 | -17.9 | -3.1
O=[S@]1Oc2ccccc2-c2ccccc21 | / | / | -3.8 | / | /
NC(=O)COC(=O)CNC(=O)c1cc(Cl)cc([N+](=O)[O-])c1 | -17.5 | -0.3 | -24.9 | 10.3 | 2.2
CC(C)(C)NS(=O)(=O)c1ccc(NC(=O)Cc2ccccc2[N+](=O)[O-])cc1 | -0.8 | -0.3 | -12.8 | -9.2 | -0.2
Brc1ccc(-c2cn3ccccc3n2)cc1 | -40.5 | / | -11.4 | 4.2 | 9.1*
CCOc1cccc(-c2nc3c(s2)CCc2onc(-c4cccc([N+](=O)[O-])c4)c2-3)c1 | / | / | 4.2 | / | /
COC(=O)[C@]1(Cc2ccccc2)N[C@H](c2ccc(-c3ccc(F)cc3)cc2)[C@@H]2C(=O)N(C)C(=O)[C@@H]21 | / | / | -8.1 | / | /
Cc1c(NC(=O)COC(=O)CCC(=O)c2ccc(Cl)cc2)c(=O)n(-c2ccccc2)n1C | -9.5 | -0.2 | 2.5 | -5.1 | 9.4*
CCCCCCCCOC(=O)C1=C(C)Nc2nnnn2C1c1cccs1 (stereo not given) | -6.5 | -0.1 | -12.9 | 50.2* | 0.6
Cc1cc2ncn(C(=O)N3CCC(C)CC3)c2cc1C | 37.7* | 0.1 | / | -8.4 | 0.3
N/C(=N\NC(=O)c1ccccc1)c1cc2ccccc2oc1=O | 2.6 | -0.1 | -16.9 | 59.5* | 1.3
CC(C)CC(=O)N/C(N)=N/c1nc2ccccc2o1 | -24.9 | / | -7.0 | -3.7 | 0.8
O=C(N/N=C/C=C\c1ccccc1)c1cnccn1 | -6.5 | -0.2 | / | -3.6 | 4.0
Fc1ccc(N/N=C/c2ccncc2)c(F)c1 | -4.8 | 0.0 | 9.6 | 13.0 | 1.3
S=c1[nH]nc(-c2ccco2)n1-c1ccc(Br)cc1 | / | / | -25.6 | / | /
Cc1cc(N2C3CCC2CC(O)(c2ccc(F)cc2)C3)nc(-c2ccccc2)n1 (stereo not given) | -12.8 | -0.2 | / | -3.0 | -0.8
SMILES | MDM2 E3 inh | Hsp70 act | Pf gametocyte | m-calpain inh | Wee1 stabilizer
Cc1ccc(N=Nc2[nH]c3ccccc3c2O)cc1 | -8.1 | 1.1 | -14.0 | -3.3 | 1.2
NNc1nc(-c2ccccc2)nc2sc3c(c12)CCCC3 | -39.0 | -0.1 | / | 18.5 | 1.2
C=CCSc1nc2ccccc2n1C(=O)/C=C/c1cc(OC)c(OC)c(OC)c1 | 53.6* | 9.7* | / | -5.9 | 0.7
COc1ccccc1N1CCN(C2CCCN(C(=O)CCC(C)=O)C2)CC1 (stereo not given) | / | / | -1.4 | / | /
C[C@@H](NC(=O)c1nc[nH]c1C(=O)N[C@@H](CCCCNC(=O)OC(C)(C)C)C(=O)OC(C)(C)C)c1ccccc1 | / | -0.4 | / | 60.6* | 3.0
Cc1onc(-c2ccccc2)c1-c1ccnn1S(=O)(=O)c1ccc(Cl)cc1 | -10.7 | / | -40.4 | 18.1 | 10.0*
O=C1/C(=C/c2cccnc2)CCC/C1=C\c1cccnc1 | 36.0* | 2.8 | 7.6 | -4.1 | -0.5
O=C(NC1CCCCC1)C(c1ccc(F)cc1)N(Cc1ccco1)C(=O)CN1C(=O)c2ccccc2S1(=O)=O (stereo not given) | -10.2 | -0.3 | 13.7 | 18.4 | 9.9*
O=C(Nc1cccc(-c2nnc(-c3ccco3)o2)c1)c1ccccc1 | -23.7 | -0.2 | 7.0 | 78.7* | -3.7
CCOC(=O)c1c(C)[nH]c(C(=O)N/N=C/c2cccc(OC)c2)c1C | -5.3 | -0.1 | -21.4 | 21.7 | 4.4
CCOC(=O)NC(=O)/C(N=Nc1ccc(C(F)(F)F)cc1)=C(\C)O | 3.1 | -0.3 | 9.6 | 15.8 | 9.9*
O=S(=O)(Nc1ccc(Cl)cn1)c1ccc(F)cc1 | / | / | 6.7 | / | /
CC(NC(=O)C1CCN(S(=O)(=O)N2CCCCCC2)CC1)c1ccccc1 (stereo not given) | -10.2 | 0.1 | / | -0.2 | 1.8
CS(=O)(=O)c1ccc(C(=O)N2CCc3ccccc3C2)cc1 | -4.1 | 0.0 | 1.0 | 59.5* | -2.3
CC(=O)Oc1ccc(C(=O)Nc2cccc(-c3nnc(-c4ccco4)o3)c2)cc1 | -13.3 | / | 10.4 | -0.4 | 1.1
O=C(CSc1n[nH]c(=O)[nH]c1=O)Nc1ccc2c(c1)C(=O)c1ccccc1C2=O | -14.2 | / | -22.1 | -17.9 | 2.2
COc1ccc(C(=O)N(c2ccc(OC)cc2)S(=O)(=O)c2cccs2)cc1 | -5.8 | -0.2 | -1.2 | 12.2 | -2.6
COc1cccc(NC(=O)CN(C)CC(=O)NC(C)c2ccccc2)c1 (stereo not given) | -3.1 | / | -10.3 | 27.7 | 8.9*
Cc1nnc(SCC(=O)N2CCN(S(=O)(=O)c3ccccc3)CC2)[nH]c1=O | -15.4 | -0.1 | / | -8.1 | 0.8
FC(F)(F)c1nc2ccccc2n2c(-c3c(Cl)cccc3Cl)nnc12 | -14.0 | -0.2 | 13.1 | -3.7 | -2.4
Cc1nc2ccc(Br)cc2c(=O)n1Cc1cccs1 | / | / | -4.2 | / | /
Cc1ccccc1CC1SC(N)=NC1=O (stereo not given) | / | / | -19.3 | / | /
O=C(Nc1ccc(-c2nc3ccccc3o2)cc1)c1cccnc1 | -10.5 | 0.4 | / | -48.0 | 10.7*
Nc1c(S(=O)(=O)c2ccccc2)cnc2c(-c3ccc(F)cc3)cnn12 | -21.8 | -0.3 | -27.8 | -96.7 | 0.2
Cc1c(N2C(=O)c3ccc(F)cc3C2=O)c(=O)n(-c2ccccc2)n1C | -5.8 | -0.3 | / | -10.4 | 9.6*
SMILES | MDM2 E3 inh | Hsp70 act | Pf gametocyte | m-calpain inh | Wee1 stabilizer
C[C@@H]1CN([C@@H](C)CO)C(=O)Cc2cc(NS(=O)(=O)c3cn(C)cn3)ccc2O[C@@H]1CN(C)C(=O)Nc1ccccc1 | / | / | 8.8 | / | /
CN1C[C@@H]2[C@@H]3C(=O)N(Cc4ccccc4)C(=O)[C@@H]3[C@](C)(C1=O)N2C(=O)c1ccc(F)cc1 | / | / | 2.5 | / | /
CCOC(=O)c1sc(-c2ccc(OC)cc2)cc1N | -23.1 | 0.1 | / | -47.2 | 10.6*
CC(C)(C)c1csc(N/N=C/c2cccnc2)n1 | -0.4 | 0.3 | -22.3 | 51.4* | 2.0
O=c1oc2ccccc2cc1NCc1ccccc1O | -12.2 | 0.7 | / | 11.5 | 8.9*
CC1CC(C)CN(c2nc(NCc3ccco3)nc(N)c2[N+](=O)[O-])C1 (stereo not given) | -7.8 | -0.4 | -14.4 | 34.1 | 10.9*
CC(=O)N(C)c1ccc(NC(=O)Nc2ccc(C)cc2)cc1 | -15.8 | 0.1 | -10.2 | 51.4* | 3.6
